From ChEMBL document CHEMBL4513216, “Probing the Open Global Health Chemical Diversity Library for Multistage-Active Starting Points for Next-Generation Antimalarials” (ACS Infect Dis, 2020)

Assay: Toxicity liver stage against HepG2, at 10uM
Assay type: cell-based
Parameters: test concentration 10 uM, cell line HepG2-A16-CD81EGFP
Conditions: human, HepG2-A16-CD81EGFP cells; read-out: INHIBITION
Summary of the method: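 Uninfected HepG2-A16-CD81EGFP cells, 3 × 10^3 per well, 1536-well, plated on prespotted compound at 10 μM final, parasite-free screening media added to match infected plates; puromycin 10 μM positive, DMSO 0.5% negative; run in parallel with 48 h PbLuc assay at 37 °C, 5% CO2; viability by CellTiter-Glo luminescence, normalized to controls.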

SMILES	cytotoxicity at 10 µM [%]
COC(=O)c1cnn(-c2cc(Oc3cccc(C)c3)ncn2)c1N	34.1
COc1ccc2cc(NC(=O)CCNc3nc(C)cc(C)n3)cnc2c1	-48.9
Cc1cnc2c(c1NCc1ccc3c(c1)OCO3)c(=O)n(C)c(=O)n2C	16.7
CC(=O)Nc1cc(C2CC2)nn1-c1nc(C)c(C)c(=O)[nH]1	-1.39
Cc1csc(CN2CC[C@H]3C[C@@H](c4nnc(C)[nH]4)O[C@@H]3C2)n1	1.56
CO[C@@H]1CO[C@@]2(CCN(C(=O)COc3ccccc3C)C2)C1	9.95
CCOC(=O)CN1CCC2(CC1)CC(=O)c1ccc(OC)cc1O2	6.2
CCS(=O)(=O)N1CCc2ccc(NC(=O)Nc3ccc(F)cc3F)cc21	51.2
CC(Cn1cc(Br)cn1)C(=O)Nc1ccc(C(N)=O)cc1 (configuration not stated)	-0.609
COc1c(Br)c(C(=O)NC2CCCC2)nn1C	6.44
CCN1CCCC1CNCc1cc2cc(OC)ccc2[nH]c1=O (configuration not stated)	-10.2
CS(=O)(=O)N1CC(c2n[nH]c3ncccc23)C1	-23.4
CNC(=O)c1cn[nH]c1C1(C)CCCN(Cc2ccccc2OC)C1 (configuration not stated)	0.353
NC(=O)C1(c2cnccn2)CCCN1Cc1ccncc1 (configuration not stated)	-0.446
Cc1nnsc1C(=O)N1CC[C@H](c2ccccc2)[C@@H]2[C@H]1CCCCN2C	-17.6
CC1CCCCN1c1nc2c(c(=O)[nH]1)CCN(Cc1ccccc1F)C2 (configuration not stated)	-4.39
COCc1cccc(CNc2cnn(C(C)(C)C)c(=O)c2Cl)c1	59.2
CCc1nnc2n1CCN(c1nc(C)cc(N(C)C)n1)C2	-5.89
CC(C)(C)Oc1ccncc1NCc1cscn1	15.7
O=C(c1nc(N2CCCC2)ncc1Cl)N1CCN(Cc2ccsc2)CC1	-56
COc1ccccc1NC(=O)CC(C)NCCc1sc(C)nc1C (configuration not stated)	4.82
Cc1cnn(C2CN(CCOc3cccc(C#N)c3)C2)c1	5.62
Cc1nc(-c2nnc[nH]2)sc1C(=O)N1CCCC1c1ccsc1 (configuration not stated)	-3.34

SMILES	cytotoxicity at 10 µM [%]
CC(c1ccco1)N(C(=O)NCc1ccon1)C1CC1 (configuration not stated)	0.805
CC(C)c1noc(C(C)S(=O)(=O)Cc2nc(C3CC3)no2)n1 (configuration not stated)	-0.828
CCn1ccnc1CN1CCCC1C(=O)Nc1nccs1 (configuration not stated)	-6.7
CCNC(=O)NC(=O)C(C)N(C)CCOc1ccccc1C (configuration not stated)	3.45
C=C(C)Cn1nnc(C2(NC(=O)c3ccccc3)CCCC2)n1	7.09
Cc1cccc(NC(=O)C2CCCN2C(=O)c2ccco2)c1C (configuration not stated)	-2.59
CC(c1cccnc1)N(C)Cc1ccccn1 (configuration not stated)	0.423
CC(C)(C)n1ncc2c1CCCC2NCc1ccc2ncccc2c1 (configuration not stated)	7.74
NCC(c1ccc(Cl)cc1)N1CCc2sccc2C1 (configuration not stated)	6.33
CS(=O)(=O)NCCCNc1ccc(C(F)(F)F)cc1C#N	-2.18
CCCNC(=O)CCNC(=O)N1CCc2c(F)ccc(F)c2C1	-9.91
O=S(=O)(N1CCCCCC1)N1CCN(Cc2ccc(F)cc2Br)CC1	-132
NC(=O)Nc1cccc(C(=O)N(Cc2ccncc2)C2CC2)c1	-2.34
CN(C)c1nc(N)nc(CN2CCCC2c2cccs2)n1 (configuration not stated)	5.21
Cc1noc(C)c1CCC(=O)Nc1ccn(C)n1	-2.4
O=C(NCC1CCN(CCc2ccccc2)C1)c1cc(Cl)c[nH]1 (configuration not stated)	10
Cc1cc(O)ncc1NS(=O)(=O)c1cccc(F)c1F	0.753
CCN(C(=O)Nc1nccs1)C(C)c1cccc(O)c1 (configuration not stated)	-2.11
O=C(COCCOc1ccccc1)Nc1ccnn1CC1CCOC1 (configuration not stated)	1.88
CCOc1cc(CNC(=O)c2cnn(CC)c2C(F)(F)F)ccn1	16.8
Cc1nn(C)cc1C(C)Nc1ncc(C(N)=O)cc1Cl (configuration not stated)	3.68
Cc1c(C(=O)NCCC(=O)N2CCCC2)cccc1-c1ccccn1	1.39
O=C(NCc1ccc(Cl)s1)c1ccc(N2CCOC2=O)cc1	21.1

SMILES	cytotoxicity at 10 µM [%]
COc1c(C)cnc(CN(C)C2CCCCC2)c1C	20.5
COCCCNC(=O)C(C)(C)N(C)C1CCCC1	-51.3
Clc1ccc2oc(C3CCN(Cc4cccnc4)CC3)nc2c1	9.82
COCCn1c2c(ccc1=O)CC(NC(=O)c1cscn1)CC2 (configuration not stated)	-97
CC(C)CCN1CCc2nc(N3CCOCC3)nc(NC(C)C)c2C1	-113
c1csc(CN2CC[C@H]3O[C@@H](COCC4CC4)CC[C@H]32)c1	-74.8
COCCN1CCn2cc(CN(C)Cc3ccco3)nc2C1	-74.9
c1cnc(N2CCOCC3(CCCN(c4nncs4)C3)C2)cn1 (configuration not stated)	3.92
Cc1ncc(-c2ccnc(SCCN(C)C)n2)c(-c2ccco2)n1	-7.25
CC(C)(O)CCc1ccc(C(=O)N2Cc3cnn(CCO)c3C2)cc1	2.69
CCC(CO)N(Cc1cccs1)C(=O)Cc1ccc(O)cc1 (configuration not stated)	6.57
c1ccc(-c2cccc(N3CCC(NCCc4cscn4)CC3)c2)cc1	3.58
O=C1CCC(C(=O)N2CCOC(Cc3ccccc3Cl)C2)=NN1 (configuration not stated)	-0.108
CC1(C)CC(CC(=O)N2CC(C)(C)[C@@](C)(O)C2)CC(C)(C)N1	-4.84
O=C(CN1CCOc2ccccc2C1)N1Cc2cnn(CCO)c2C1	-3.24
Cn1ncc2c(NCCOCc3ccccc3)nc(C3CCCC3)nc21	9.67
CC(C)Oc1cccc(F)c1C(C(=O)O)N(C)Cc1ccon1 (configuration not stated)	-33.5
COc1ccc(OC2CCN(C(=O)c3ccc(C(C)=O)s3)CC2)cc1	3.58
Cc1ccsc1-c1cccc(-c2ccn(CC3CCNC3)n2)c1 (configuration not stated)	-0.288
O=C1NCC2(CCN(C(=O)c3ccc4c(c3)CCCO4)CC2)O1	-5.8
Cc1nc(-c2cccnc2)ncc1C(=O)N1CCC(C(C)N(C)C)CC1 (configuration not stated)	-1.8
CCNc1ccnc(NC2CCN(S(C)(=O)=O)CC2)n1	-5.16
CC(=O)N1CCN(C(=O)Nc2ccccc2Cl)[C@H]2CS(=O)(=O)C[C@H]21	-0.166

SMILES	cytotoxicity at 10 µM [%]
COc1nc2ccn(CCc3cnccn3)c(=O)c2cc1C#N	54.1
COCCn1ccnc1CN(Cc1ccccn1)Cc1sccc1C	2.16
CN(C)C(=O)c1cc2c(s1)CCN(C(=O)CCCN1CCCCC1)C2	-41.4
COc1cc(-c2cc(-c3ccn(C)c3)nc(N)c2C#N)cc(OC)c1O	-7.77
O=C1CC2(CCN(Cc3ccoc3)CC2)CN1Cc1cc(F)cc(F)c1	12.2
Cc1ccc(CN2CC3(CCNCC3)CCC2=O)c(F)c1F	4.95
CSc1nnc(CC2CCN(C(=O)COc3cccnc3)CC2)n1C	-45.9
COc1coc(CN2CCCC(CCc3ccc(F)cc3)C2)cc1=O (configuration not stated)	2.16
O=C1CC(c2ccsc2)c2snc(C(=O)O)c2N1 (configuration not stated)	-0.772
Cc1cc(=O)c2cc(F)ccc2n1CC(=O)O	0.753
O=C(c1ccnc(N2CCOC(c3ccc(Cl)cc3)C2)c1)N1CCCC1 (configuration not stated)	-1.8
CSc1nccc(N2CCC3(CCCN(Cc4cccc(C)c4)C3)C2)n1 (configuration not stated)	12.1
CN(Cc1cccc(O)c1)CC1CCCN(CCc2ccc(Cl)cc2)C1 (configuration not stated)	6.22
Cc1cn(Cc2ccc(F)c(F)c2)nc1N	-13.5
Clc1ccccc1CCN1CCN(c2ccc3nncn3n2)CC1	1.78
Cc1csc(N2CCN(CC(=O)Nc3ccncc3)CC2C)n1 (configuration not stated)	29.3
CSCCc1ccc(NC(=O)NCc2ccnc(N(C)C)c2)cc1	0.661
Cn1cnc2c1CCN(Cc1csc(-c3ccccc3F)n1)C2	-4.25
Cc1ncsc1C(=O)NCc1ccnc(OCC(F)(F)F)c1	-1.37
CN(C)CC1CN(Cc2coc(-c3ccc(Cl)cc3)n2)CCO1 (configuration not stated)	0.35
CCc1cccc(N2CCC(NC(=O)c3ccoc3C)CC2)c1	-10.8
c1ccc(-c2noc(CN3CCc4cncnc4C3)n2)nc1	-2.97
CSc1sc(NC(=O)Cc2c(C)nc(C)[nH]c2=O)nc1C	-1.29

SMILES	cytotoxicity at 10 µM [%]
CCCn1nc2c(cc1=O)CN(CCS(C)(=O)=O)CC2	-8.87
CCCC(=O)N(CCCN1CCOCC1)c1nc2c(Cl)cccc2s1	-12.8
Cc1cnc(N2CCC3(CC2)CC3CN(C)Cc2cccnc2)nc1 (configuration not stated)	-0.37
CN(C)CCOCc1nnc2n1CCN(Cc1ccc(F)cc1)CC2	-5.63
COCC1CC2(CCN(Cc3nccs3)CC2)CN1Cc1ccccn1 (configuration not stated)	-98.4
CN(Cc1ccncc1)C1COC2(CCN(Cc3nccn3C)CC2)C1 (configuration not stated)	-98.7
CCn1cc2c(n1)CN(Cc1ccc(F)cc1)CC2COCC1CC1 (configuration not stated)	-69
CC(C)NC1CCc2c(ccc(=O)n2CCN2CCOCC2)C1 (configuration not stated)	7.64
O=C1COC2(CCN(c3ncccn3)CC2)CN1	12.9
Cc1ccc(CN2CC3(CCN(C(=O)c4cccnc4)C3)C2)o1	-79.6
O=C([C@H]1COC[C@H]2CN(C3CCCC3)C[C@H]21)N1CCCO1	2.14
CCCS(=O)(=O)N1CCC2(CC1)CC(N1CCCC1)c1ccccc12 (configuration not stated)	-0.664
O=C1CC2(CCCCN2C(=O)Cc2ccccc2)CN1c1cccnc1 (configuration not stated)	-2.71
c1ccc(O[C@H]2CO[C@@]3(CCN(Cc4ccc5c(c4)OCO5)C3)C2)nc1	-76.4
Cn1ccnc1C(=O)N1CCC2(CCN2c2ncccn2)C1 (configuration not stated)	-0.736
Cc1ccc(CN2Cc3nnn(C)c3C(COCC3CC3)C2)s1 (configuration not stated)	4.27
N#Cc1ccc(N2CCC3(CC2)CC(N2CCOCC2)CO3)cc1 (configuration not stated)	19
Fc1cccc(N2CCCC3(CN(Cc4cccnc4)CCO3)C2)c1 (configuration not stated)	-78.2
COc1ccc(CN2C[C@H]3CC[C@@H](C2)N(Cc2snnc2C)C3)cc1	-21.7
CN1[C@@H]2CC[C@H]1CN(c1nc(-c3ccncc3)nc3c1cnn3C)CC2	38.7
